Experimental data as given in ChEMBL document CHEMBL5724801, “EUbOPEN Chemogenomics Library - Multiplex” (2024).
“And” between values parts separate entries of the source, which are not always exact repeats. Equal values may be shown once.

Key:
HEK-293T = assay: Multiplex assay against HEK293T; format: toxicity, cell-based; conditions: human
Procedure, shortened: (§1)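 Hoechst33342, BioTracker Green Microtubule Cytoskeleton Dye, MitoTracker Red and Annexin V Alexa Fluor 680 were added to live cells at seeding, and imaging on a CQ1 microscope at 37°C and 5% CO2 followed compound addition. Gating by CellPathfinder machine learning separated cells into Hoechst high-intensity objects or normal cells, then normal cells into healthy, pyknosed or fragmented nuclei, then pyknosed cells into mitotic or apoptotic. Per cents of healthy-nucleus cells are reported for the tubulin, mitochondrial-mass and membrane-permeability phenotypes.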

U2OS = assay: Multiplex assay against U2OS; format: toxicity, cell-based; conditions: human; procedure, shortened: as §1
[1] = 24 h, 10 µM, compound concentration 10 uM
[2] = 48 h, 1 µM, compound concentration 1 uM
[3] = 48 h, 10 µM, compound concentration 10 uM
[4] = 12 h, 1 µM, compound concentration 1 uM
[5] = 12 h, 10 µM, compound concentration 10 uM
[6] = 24 h, 1 µM, compound concentration 1 uM

SMILES: Cc1cc(NC(=O)NCCN2CCC(O)(Cc3ccccc3)CC2)c2ccccc2n1 [PALOSURAN]
- Population Fragmented Nuclei (%) (HEK-293T; [1]): 8% and 7%
- Population Healthy Nuclei (%) (HEK-293T; [1]): 79% and 83%
- Population Hoechst High Intensity Objects (%) (HEK-293T; [1]): 4% and 6%
- Population Membrane Permeable-Phenotype (%) (HEK-293T; [1]): 0%
- Population Mitochondria Different-Phenotype (%) (HEK-293T; [1]): 43% and 64%
- Population Mitotic Cells (%) (HEK-293T; [1]): 64% and 48%
- Population Normal (%) (HEK-293T; [1]): 95% and 93%
- Population Pyknosed Nuclei (%) (HEK-293T; [1]): 11% and 9%
- Population Tubulin-Different-Phenotype (%) (HEK-293T; [1]): 32% and 26%
- Total Cell Count (HEK-293T; [1]): 598 and 396
- Population Apoptotic (%) (HEK-293T; [2]): 19% and 32%
- Population Fragmented Nuclei (%) (HEK-293T; [2]): 15% and 13%
- Population Healthy Nuclei (%) (HEK-293T; [2]): 79% and 81%
- Population Hoechst High Intensity Objects (%) (HEK-293T; [2]): 3%
- Population Membrane Permeable-Phenotype (%) (HEK-293T; [2]): 1% and 0%
- Population Mitochondria Different-Phenotype (%) (HEK-293T; [2]): 16% and 24%
- Population Mitotic Cells (%) (HEK-293T; [2]): 80% and 67%
- Population Normal (%) (HEK-293T; [2]): 96%
- Population Pyknosed Nuclei (%) (HEK-293T; [2]): 5%
- Population Tubulin-Different-Phenotype (%) (HEK-293T; [2]): 12% and 15%
- Total Cell Count (HEK-293T; [2]): 938 and 552
- Population Apoptotic (%) (HEK-293T; [3]): 29% and 41%
- Population Fragmented Nuclei (%) (HEK-293T; [3]): 15% and 9%
- Population Healthy Nuclei (%) (HEK-293T; [3]): 75% and 84%
- Population Hoechst High Intensity Objects (%) (HEK-293T; [3]): 5% and 4%
- Population Membrane Permeable-Phenotype (%) (HEK-293T; [3]): 0%
- Population Mitochondria Different-Phenotype (%) (HEK-293T; [3]): 34% and 42%
- Population Mitotic Cells (%) (HEK-293T; [3]): 70% and 58%
- Population Normal (%) (HEK-293T; [3]): 94% and 95%
- Population Pyknosed Nuclei (%) (HEK-293T; [3]): 8% and 6%
- Population Tubulin-Different-Phenotype (%) (HEK-293T; [3]): 17% and 19%
- Total Cell Count (HEK-293T; [3]): 874 and 570
- Population Apoptotic (%) (U2OS; [4]): 80% and 71%
- Population Fragmented Nuclei (%) (U2OS; [4]): 27% and 19%
- Population Healthy Nuclei (%) (U2OS; [4]): 65% and 71%
- Population Hoechst High Intensity Objects (%) (U2OS; [4]): 1% and 0%
- Population Membrane Permeable-Phenotype (%) (U2OS; [4]): 4% and 2%
- Population Mitochondria Different-Phenotype (%) (U2OS; [4]): 2% and 0%
- Population Mitotic Cells (%) (U2OS; [4]): 20% and 28%
- Population Normal (%) (U2OS; [4]): 98% and 100%
- Population Pyknosed Nuclei (%) (U2OS; [4]): 6% and 9%
- Population Tubulin-Different-Phenotype (%) (U2OS; [4]): 1%
- Total Cell Count (U2OS; [4]): 220 and 145
- Population Apoptotic (%) (U2OS; [5]): 72% and 66%
- Population Fragmented Nuclei (%) (U2OS; [5]): 30% and 17%
- Population Healthy Nuclei (%) (U2OS; [5]): 59% and 70%
- Population Hoechst High Intensity Objects (%) (U2OS; [5]): 3%
- Population Membrane Permeable-Phenotype (%) (U2OS; [5]): 6% and 12%
- Population Mitochondria Different-Phenotype (%) (U2OS; [5]): 1% and 2%
- Population Mitotic Cells (%) (U2OS; [5]): 28% and 33%
- Population Normal (%) (U2OS; [5]): 96%
- Population Pyknosed Nuclei (%) (U2OS; [5]): 9% and 11%
- Population Tubulin-Different-Phenotype (%) (U2OS; [5]): 1% and 8%
- Total Cell Count (U2OS; [5]): 266 and 107
- Population Apoptotic (%) (U2OS; [6]): 94% and 66%
- Population Fragmented Nuclei (%) (U2OS; [6]): 26% and 17%
- Population Healthy Nuclei (%) (U2OS; [6]): 66% and 74%
- Population Hoechst High Intensity Objects (%) (U2OS; [6]): 1%
- Population Membrane Permeable-Phenotype (%) (U2OS; [6]): 3% and 7%
- Population Mitochondria Different-Phenotype (%) (U2OS; [6]): 3% and 7%
- Population Normal (%) (U2OS; [6]): 98%
- Population Pyknosed Nuclei (%) (U2OS; [6]): 6% and 8%
- Population Tubulin-Different-Phenotype (%) (U2OS; [6]): 2% and 3%
- Total Cell Count (U2OS; [6]): 276 and 173
- Population Apoptotic (%) (U2OS; [1]): 92% and 75%
- Population Fragmented Nuclei (%) (U2OS; [1]): 26% and 19%
- Population Healthy Nuclei (%) (U2OS; [1]): 65% and 74%
- Population Hoechst High Intensity Objects (%) (U2OS; [1]): 3%
- Population Membrane Permeable-Phenotype (%) (U2OS; [1]): 4% and 11%
- Population Mitochondria Different-Phenotype (%) (U2OS; [1]): 0% and 1%
- Population Normal (%) (U2OS; [1]): 96%
- Population Pyknosed Nuclei (%) (U2OS; [1]): 8% and 6%
- Population Tubulin-Different-Phenotype (%) (U2OS; [1]): 2% and 5%
- Total Cell Count (U2OS; [1]): 297 and 129
- Population Apoptotic (%) (U2OS; [2]): 96% and 84%
- Population Fragmented Nuclei (%) (U2OS; [2]): 25% and 15%
- Population Healthy Nuclei (%) (U2OS; [2]): 68% and 73%
- Population Hoechst High Intensity Objects (%) (U2OS; [2]): 1% and 3%
- Population Membrane Permeable-Phenotype (%) (U2OS; [2]): 5% and 7%
- Population Mitochondria Different-Phenotype (%) (U2OS; [2]): 3% and 5%
- Population Normal (%) (U2OS; [2]): 98% and 97%
- Population Pyknosed Nuclei (%) (U2OS; [2]): 6% and 11%
- Population Tubulin-Different-Phenotype (%) (U2OS; [2]): 3% and 4%
- Total Cell Count (U2OS; [2]): 411 and 233
- Population Apoptotic (%) (U2OS; [3]): 97% and 89%
- Population Fragmented Nuclei (%) (U2OS; [3]): 20% and 16%
- Population Healthy Nuclei (%) (U2OS; [3]): 70% and 72%
- Population Hoechst High Intensity Objects (%) (U2OS; [3]): 1%
- Population Membrane Permeable-Phenotype (%) (U2OS; [3]): 5% and 7%
- Population Mitochondria Different-Phenotype (%) (U2OS; [3]): 2% and 4%
- Population Mitotic Cells (%) (U2OS; [3]): 2% and 10%
- Population Normal (%) (U2OS; [3]): 98%
- Population Pyknosed Nuclei (%) (U2OS; [3]): 9% and 10%
- Population Tubulin-Different-Phenotype (%) (U2OS; [3]): 2% and 1%
- Total Cell Count (U2OS; [3]): 421 and 180
